Laboratory results from ChEMBL document CHEMBL1121408, “Cyclophosphamide potentiation and aldehyde oxidase inhibition by phosphorylated aldehydes and acetals” (J Med Chem, 1980).

Tests used:
Mus musculus [1] = experiment: Percent increase in life span of mice bearing L1210 ascites cells compared to control (in vivo); format: functional
Summary of the method: (§1)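 BDF1 female mice (18-20 g), groups of six, implanted ip with 10^5 L1210 ascites cells. On day 1 (24 h later), a single ip injection of test agent at 200 mg/kg, alone or with cyclophosphamide at 100 mg/kg, as a solution or suspension in 5% Tween 80 in normal saline, pH 4. Acetals were heated at 80 °C for 2 h just before injection. Vehicle-only controls were run. Deaths were recorded daily. %ILS = (mean treated life span − mean control)/mean control × 100, with survivors capped at 30 days. Survival was scored as the percent of each group alive 50 days after day 1.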

Mus musculus [2] = experiment: Percent animals surviving 50 days from day 1 (in vivo); format: functional; summary of the method: as §1

| Compound | ILC (Mus musculus [1]) [%] | Cures (Mus musculus [2]) [%] |
| --- | --- | --- |
| CCOP(=O)(CC=O)OCC | 180 | 67 |
| CCOC(CCP(=O)(OCC)OCC)OCC | 204 | 83 |
| CCOC(CCP(=O)(OCC)c1ccccc1)OCC (stereo not given) | 166 | 50 |
| CCOP(=O)(CCC=O)c1ccccc1 (stereo not given) | 175 | 83 |
| Cc1ncc(CO)c(C=O)c1O [PYRIDOXAL] | 164 | 33 |
